Experimental data as given in ChEMBL document CHEMBL3397031, “Synthesis and structure-activity relationships of pyridinyl-1H-1,2,3-triazolyldihydroisoxazoles as potent inhibitors of tubulin polymerization” (Eur J Med Chem, 2015).
The source made the active and inactive calls. The calls are words filed in the database; no cut-off is given here.

Tests used:
A549 = assay: Cytotoxicity against human A549 cells after 48 hrs by MTT assay; assay type: functional, cell-based; conditions: A549, 48 h
How it was run: (§1)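 A549, HeLa and MCF7 cells were grown in DMEM with 10% FBS, and DU145 in MEM with non-essential amino acids, pyruvate, insulin and 10% FBS. Cells were plated 24 h before dosing, then exposed continuously for 48 h at 1, 10, 25 and 100 µM in triplicate wells. MTT was added for 60 min, dissolved in DMSO and read at 560 nm. IC50 was taken from dose-response curves against control, as mean ± SD of three independent experiments.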

DU-145 = assay: Cytotoxicity against human DU145 cells after 48 hrs by MTT assay; assay type: functional, cell-based; conditions: DU-145, 48 h; how it was run: as §1
HeLa [1] = assay: Cytotoxicity against human HeLa cells after 48 hrs by MTT assay; assay type: functional, cell-based; how it was run: as §1
MCF7 = assay: Cytotoxicity against human MCF7 cells after 48 hrs by MTT assay; assay type: functional, cell-based; conditions: MCF7, 48 h; how it was run: as §1
Tubulin (Bos taurus) = Tubulin (Bos taurus) (UniProt Q6B856+Q862L2+Q862F3); conditions: at 10 µM;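 further: polymerization of tubulin from bovine brain, tracked by a fluorescence readout over 1 h, reported as percent inhibition of assembly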
HeLa [2] = assay: Cell cycle arrest at G2/M phase in human HeLa cells assessed as increase in cyclin B1 expression at 2 uM after 24 hrs by immunoblot analysis relative to control; assay type: functional, cell-based
HeLa [3] = assay: Cell cycle arrest at G2/M phase in human HeLa cells assessed as soluble form of tubulin at 2 uM after 24 hrs by immunoblot analysis relative to control; assay type: functional, cell-based
How it was run: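 HeLa cells seeded at 1×10^5 per well in complete growth medium and treated 24 h (test compounds 10 µM; nocodazole 2 µM as positive control; DMSO controls). Soluble tubulin was taken by 3 min permeabilization at 30 °C in PIPES-KOH pH 6.8/0.2% Triton X-100/glycerol buffer, and insoluble pellet fraction in Laemmli buffer. Equal volumes were run on SDS-10% PAGE and probed with mouse anti-α-tubulin, with HRP secondary and ECL detection.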

SMILES | inhibition (Tubulin (Bos taurus)) [%] | IC50 (A549) [µM] | IC50 (DU-145) [µM] | IC50 (HeLa [1]) [µM] | IC50 (MCF7) [µM] | Activity (HeLa [2]) | Activity (HeLa [3])
COc1cc(COCc2cn(Cc3cc(C)cnc3Cl)nn2)cc(OC)c1OC | 24 | 41.9 | 34.8 | 264 | 67.4 | – | –
COc1cc(-c2cc(COCc3cn(Cc4cc(-c5ccc(C)cc5)cnc4Cl)nn3)on2)cc(OC)c1OC | 59 | 30.6 | 37.3 | 35.3 | 58.4 | – | –
COc1cc(COCc2cn(Cc3cc(-c4ccc(C)cc4)cnc3N3CCSCC3)nn2)cc(OC)c1OC | 21 | 33.9 | 41.9 | 352 | 67.8 | – | –
COc1cc(C2=NOC(COCc3cn(Cc4cc(C)cnc4Cl)nn3)C2)cc(OC)c1OC (stereo unspecified) | 53 | 37.7 | 58.9 | 50.5 | 85.5 | – | –
COc1cc(C2=NOC(COCc3cn(Cc4cc(-c5ccc(C)cc5)cnc4N4CCSCC4)nn3)C2)cc(OC)c1OC (stereo unspecified) | 22 | 43.2 | 87.3 | 39.2 | 71.1 | – | –
COC(=O)Nc1nc2cc(C(=O)c3cccs3)ccc2[nH]1 | – | – | – | – | – | Active | Active
COc1cc(C2=NOC(COCc3cn(Cc4cc(-c5ccc(F)cc5)cnc4Cl)nn3)C2)cc(OC)c1OC (stereo unspecified) | 51 | 25.2 | 32.8 | 27.2 | 45.7 | – | –
COc1cc2c(c(OC)c1OC)-c1ccc(OC)c(=O)cc1[C@@H](NC(C)=O)CC2 [COLCHICINE] | – | 0.12 | 0.69 | 0.54 | 0.07 | – | –
COc1cc(COCc2cn(Cc3cc(-c4ccc(F)cc4)cnc3Cl)nn2)cc(OC)c1OC | 41 | 50.6 | 38.8 | 49.6 | 96.6 | – | –

Now from value to compound, other results behind:

inhibition (Tubulin (Bos taurus)) [%] | SMILES | IC50 (A549) [µM] | IC50 (DU-145) [µM] | IC50 (HeLa [1]) [µM] | IC50 (MCF7) [µM] | Activity (HeLa [2]) | Activity (HeLa [3])
19 | COc1cc(-c2cc(COCc3cn(Cc4cc(C)cnc4N4CCOCC4)nn3)on2)cc(OC)c1OC | 39.5 | 54.7 | 128 | 195 | – | –
48 | COc1cc(COCc2cn(Cc3cc(-c4ccc(C)cc4)cnc3N3CCOCC3)nn2)cc(OC)c1OC | 38.5 | 34.8 | 35.8 | 51.7 | – | –
16 | COc1cc(COCc2cn(Cc3cc(-c4ccccc4)cnc3N3CCOCC3)nn2)cc(OC)c1OC | 84 | 70.3 | 85.1 | 97.6 | – | –
64 | COc1cc(-c2cc(COCc3cn(Cc4cc(-c5ccc(C)cc5)cnc4N4CCOCC4)nn3)on2)cc(OC)c1OC | 45.3 | 52.1 | 36.1 | 73.4 | – | –
27 | COc1cc(-c2cc(COCc3cn(Cc4cc(-c5ccccc5)cnc4N4CCOCC4)nn3)on2)cc(OC)c1OC | 39.2 | 54 | 39.4 | 63.4 | – | –
46 | COc1cc(C2=NOC(COCc3cn(Cc4cc(-c5ccccc5)cnc4N4CCOCC4)nn3)C2)cc(OC)c1OC (stereo unspecified) | 39.2 | 44.8 | 42.6 | 68.8 | – | –
16 | COc1cc(-c2cc(COCc3cn(Cc4cc(-c5ccccc5)cnc4Cl)nn3)on2)cc(OC)c1OC | 112 | 78.5 | 43.1 | 68.5 | – | –
